Experimental data from ChEMBL document CHEMBL1131231, “New azole antifungals. 2. Synthesis and antifungal activity of heterocyclecarboxamide derivatives of 3-amino-2-aryl-1-azolyl-2-butanol” (1998).
In brackets after ≈: the same amount, converted by molar mass.

Experiments:
[1] = In vivo antifungal activity against murine candidosis model after peroral administration with 1 mg/kg for 5 days.(percent protection for 100% mortality with untreated group); type: functional, Mus musculus; settings: route oral
Outline: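 Second murine systemic Candida albicans model. Mice, n = 10 per group, dosed orally once daily for 5 days after infection. Animals observed for 65 days, with survival rate as read-out and vehicle controls included. Reported as % protection on the day of 100% mortality in the untreated group or in the fluconazole-treated group.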

[2] = The compound was tested in vitro for antifungal activity against 10 yeasts.; type: functional
Outline: (§1)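 Agar dilution on Kimmig's agar with 0.5% glycerol; ATCC or clinical isolates, inocula at 10⁵ cfu/mL. Drugs from 800 μg/mL stock in 50% ethanol, 2-fold serial dilutions 80 to 0.03 μg/mL in plates. Incubated 25 °C, 48 h for yeasts, 120 h for filamentous fungi. Value is geometric mean of MICs (μg/mL); >80 taken as 160, ≤0.03 as 0.03.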

[3] = The compound was tested in vitro for antifungal activity against 6 filamentous fungi.; type: functional; outline: as §1
[4] = system: Candida albicans; experiment: In vivo antifungal activity against murine candidosis model after peroral administration with 0.5 mg/kg at various time intervals. (percent protection for 100% mortality with untreated group); type: functional; settings: route oral
Outline: (§2)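 Male mice, groups of 10, infected iv with 0.2 mL Candida albicans at (2–8) × 10⁷ cfu/mL. Oral suspension in 1% Tween + 0.2% carboxymethylcellulose in water, given 1, 4 and 24 h post-infection; vehicle controls and a fluconazole group at the same dose. Survival scored on days 1, 2, 3, 5, 7, 9, reported as % surviving on the day untreated, or fluconazole-treated, mortality reached 100%.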

[5] = system: Candida albicans; experiment: In vivo antifungal activity against murine candidosis model after peroral administration with 1 mg/kg at various time intervals. (percent protection for 100% mortality with fluconazole-treated group.); type: functional; settings: route oral; outline: as §2
[6] = system: Candida albicans; experiment: In vivo antifungal activity against murine candidosis model after peroral administration with 1 mg/kg at various time intervals. (percent protection for 100% mortality with untreated group); type: functional; settings: route oral; outline: as §2
[7] = system: Candida albicans; experiment: In vivo antifungal activity against murine candidosis model after peroral administration with 0.5 mg/kg at various time intervals. (percent protection for 100% mortality with fluconazole-treated group.); type: functional; settings: route oral; outline: as §2

Compound | Protection [1] | MIC [2] | MIC [3] | Protection [4] | Protection [5] | Protection [6] | Protection [7]
OC(Cn1cncn1)(Cn1cncn1)c1ccc(F)cc1F [FLUCONAZOLE] | 100% | 30 µg/mL (≈ 98 µM) | > 80 µg/mL | 100% |  |  | 
C[C@@H](NC(=O)c1cnn(-c2ccc(C(F)(F)F)cc2)c1C(F)(F)F)[C@](O)(Cn1cncn1)c1ccc(F)cc1F |  | 1.8 µg/mL (≈ 3.13 µM) | 13 µg/mL (≈ 22.6 µM) |  | 0% | 60% | 
Cc1c(C(=O)N[C@H](C)[C@](O)(Cn2cncn2)c2ccc(F)cc2F)cnc2cc(-c3ccc(Cl)cc3)nn12 |  | 1.4 µg/mL (≈ 2.6 µM) | 6.3 µg/mL (≈ 11.7 µM) |  | 0% | 100% | 
Cc1c(C(=O)N[C@H](C)[C@](O)(Cn2cncn2)c2ccc(F)cc2F)cnn1-c1ccc(Br)cc1 |  | 2 µg/mL (≈ 3.76 µM) | 13 µg/mL (≈ 24.5 µM) |  | 50% | 100% | 
C[C@@H](n1cnc2cc(-c3ccc(F)cc3)sc2c1=O)[C@](O)(Cn1cncn1)c1ccc(F)cc1F |  | 0.4 µg/mL (≈ 0.804 µM) | 2.2 µg/mL (≈ 4.42 µM) |  | 100% | 100% | 
CSc1ccc(-c2cc3ncn([C@H](C)[C@](O)(Cn4cncn4)c4ccc(F)cc4F)c(=O)c3s2)cc1 |  | 5.5 µg/mL (≈ 10.5 µM) | > 80 µg/mL |  | 0% | 30% | 
Cc1c(C(=O)N[C@H](C)[C@](O)(Cn2cncn2)c2ccc(F)cc2F)cnn1-c1ccc(Cl)cc1 |  | 1.8 µg/mL (≈ 3.7 µM) | 16 µg/mL (≈ 32.9 µM) |  | 60% | 80% | 
Cc1c(C(=O)N[C@H](C)[C@](O)(Cn2cncn2)c2ccc(F)cc2F)cnn1-c1ccccc1Cl |  | 11 µg/mL (≈ 22.6 µM) | > 80 µg/mL |  | 0% | 0% | 
C[C@@H](n1cnc2cc(-c3ccc(C(=N)NO)cc3)sc2c1=O)[C@](O)(Cn1cncn1)c1ccc(F)cc1F |  | 2.4 µg/mL (≈ 4.46 µM) | > 80 µg/mL |  | 0% | 90% | 
C[C@@H](n1cnc2cc(-c3ccc([N+](=O)[O-])cc3)sc2c1=O)[C@](O)(Cn1cncn1)c1ccc(F)cc1F |  | 5.9 µg/mL (≈ 11.2 µM) | > 80 µg/mL |  | 90% | 100% | 
Cc1nn(-c2ccc(Cl)cc2)c(C)c1C(=O)N[C@H](C)[C@](O)(Cn1cncn1)c1ccc(F)cc1F |  | 1.5 µg/mL (≈ 2.99 µM) | 8.9 µg/mL (≈ 17.8 µM) |  | 20% | 90% | 
C[C@@H](NC(=O)c1cnn(-c2ccc(Cl)cc2)c1N)[C@](O)(Cn1cncn1)c1ccc(F)cc1F |  | 2.7 µg/mL (≈ 5.53 µM) | 45 µg/mL (≈ 92.2 µM) |  | 0% | 80% | 
Cc1c(C(=O)N[C@H](C)[C@](O)(Cn2cncn2)c2ccc(F)cc2F)cnn1-c1cccc(C(F)(F)F)c1 |  | 4.6 µg/mL (≈ 8.84 µM) | 20 µg/mL (≈ 38.4 µM) |  | 0% | 100% | 
Cc1c(C(=O)N[C@H](C)[C@](O)(Cn2cncn2)c2ccc(F)cc2F)cnn1-c1ccc(C(F)(F)F)cc1 |  | 1.7 µg/mL (≈ 3.27 µM) | 13 µg/mL (≈ 25 µM) |  | 80% | 100% | 
Cc1c(C(=O)N[C@H](C)[C@](O)(Cn2cncn2)c2ccc(F)cc2F)cnn1-c1ccc(OC(F)(F)F)cc1 |  | 2.6 µg/mL (≈ 4.85 µM) | 5.6 µg/mL (≈ 10.4 µM) |  | 80% | 100% | 
Cc1c(C(=O)N[C@H](C)[C@](O)(Cn2cncn2)c2ccc(F)cc2F)cnn1-c1cc(Cl)cc(Cl)c1 |  | 19 µg/mL (≈ 36.4 µM) | > 80 µg/mL |  | 0% | 20% | 
Cc1cc2ncc(C(=O)N[C@H](C)[C@](O)(Cn3cncn3)c3ccc(F)cc3F)c(C)n2n1 |  | 70 µg/mL (≈ 159 µM) | > 80 µg/mL |  | 0% | 20% | 
C[C@@H](n1cnc2cc(-c3ccc(C4=NCCO4)cc3)sc2c1=O)[C@](O)(Cn1cncn1)c1ccc(F)cc1F |  | 1.9 µg/mL (≈ 3.46 µM) | > 80 µg/mL |  | 20% | 100% | 
C[C@@H](NC(=O)c1cnn(-c2ccc(Cl)cc2)c1C1CC1)[C@](O)(Cn1cncn1)c1ccc(F)cc1F |  | 1.8 µg/mL (≈ 3.51 µM) | > 80 µg/mL |  | 0% | 100% | 
Cc1c(C(=O)N[C@H](C)[C@](O)(Cn2cncn2)c2ccc(F)cc2F)cnn1-c1c(Cl)cccc1Cl |  | 21 µg/mL (≈ 40.3 µM) | > 80 µg/mL |  | 0% | 0% | 
CCCc1c(C(=O)N[C@H](C)[C@](O)(Cn2cncn2)c2ccc(F)cc2F)cnn1-c1ccc(Cl)cc1 |  | 1.9 µg/mL (≈ 3.69 µM) | 36 µg/mL (≈ 69.9 µM) |  | 0% | 100% | 

Compound | Protection [1] | MIC [2] | MIC [3] | Protection [4] | Protection [5] | Protection [6] | Protection [7]
C[C@@H](n1cnc2cc(-c3ccc(C(N)=O)cc3)sc2c1=O)[C@](O)(Cn1cncn1)c1ccc(F)cc1F |  | 1.3 µg/mL (≈ 2.49 µM) | 45 µg/mL (≈ 86.1 µM) |  | 20% | 100% | 
CC(=O)ONC(=N)c1ccc(-c2cc3ncn([C@H](C)[C@](O)(Cn4cncn4)c4ccc(F)cc4F)c(=O)c3s2)cc1 |  | 3.7 µg/mL (≈ 6.38 µM) | 36 µg/mL (≈ 62.1 µM) |  | 0% | 60% | 
C[C@@H](NC(=O)c1cnn(-c2ccc(Cl)cc2)c1C(F)(F)F)[C@](O)(Cn1cncn1)c1ccc(F)cc1F |  | 1.2 µg/mL (≈ 2.22 µM) | 7.1 µg/mL (≈ 13.1 µM) |  | 50% | 100% | 
Cc1c(S(=O)(=O)c2ccc(Cl)cc2)csc1C(=O)N[C@H](C)[C@](O)(Cn1cncn1)c1ccc(F)cc1F |  | 1.6 µg/mL (≈ 2.82 µM) | 11 µg/mL (≈ 19.4 µM) |  | 0% | 70% | 
C[C@@H](NC(=O)c1cnn(-c2ccc(Cl)cc2)c1C(C)(C)C)[C@](O)(Cn1cncn1)c1ccc(F)cc1F |  | 4.6 µg/mL (≈ 8.7 µM) | > 80 µg/mL |  | 0% | 0% | 
Cc1nc(-c2ccc(C#N)cc2)sc1C(=O)N[C@H](C)[C@](O)(Cn1ccnc1)c1ccc(F)cc1F |  | 10 µg/mL (≈ 20.3 µM) | 45 µg/mL (≈ 91.2 µM) | 70% |  |  | 0%
Cc1nc(-c2ccc(Cl)cc2)sc1C(=O)N[C@H](C)[C@](O)(Cn1cncn1)c1ccc(F)cc1F |  | 0.8 µg/mL (≈ 1.59 µM) | 1.2 µg/mL (≈ 2.38 µM) | 100% |  |  | 100%
C[C@@H](NC(=O)c1ccc(-c2ccc(Cl)cc2)s1)[C@](O)(Cn1cncn1)c1ccc(F)cc1F |  | 0.2 µg/mL (≈ 0.409 µM) | 3.5 µg/mL (≈ 7.16 µM) | 100% |  |  | 100%
COc1ccc(-n2ncc(C(=O)N[C@H](C)[C@](O)(Cn3cncn3)c3ccc(F)cc3F)c2C)cc1 |  | 6.1 µg/mL (≈ 12.6 µM) | 23 µg/mL (≈ 47.7 µM) |  | 0% | 0% | 
C[C@@H](NC(=O)c1cnn(-c2ccc(Cl)cc2)c1)[C@](O)(Cn1cncn1)c1ccc(F)cc1F |  | 1.9 µg/mL (≈ 4.02 µM) | > 80 µg/mL |  | 50% | 100% | 
Cc1nc(-c2ccc(OCC(F)(F)C(F)F)cc2)sc1C(=O)N[C@H](C)[C@](O)(Cn1cncn1)c1ccc(F)cc1F |  | 1.3 µg/mL (≈ 2.17 µM) | 2.2 µg/mL (≈ 3.67 µM) | 100% |  |  | 0%
C[C@@H](NC(=O)c1ccc(-c2ccc(C#N)cc2)s1)[C@](O)(Cn1cncn1)c1ccc(F)cc1F |  | 0.8 µg/mL (≈ 1.67 µM) | > 80 µg/mL | 100% |  |  | 100%
C[C@@H](n1cnc2cc(-c3ccc(C(=N)NC#N)cc3)sc2c1=O)[C@](O)(Cn1cncn1)c1ccc(F)cc1F |  | 2.7 µg/mL (≈ 4.94 µM) | 80 µg/mL (≈ 146 µM) |  | <20% | 100% | 
C[C@@H](n1cnc2cc(-c3ccc(S(C)(=O)=O)cc3)sc2c1=O)[C@](O)(Cn1cncn1)c1ccc(F)cc1F |  | 2.3 µg/mL (≈ 4.12 µM) | > 80 µg/mL |  | 0% | 40% | 
CC(C)c1c(C(=O)N[C@H](C)[C@](O)(Cn2cncn2)c2ccc(F)cc2F)cnn1-c1ccc(Cl)cc1 |  | 3.3 µg/mL (≈ 6.41 µM) | > 80 µg/mL |  | 0% | 60% | 
Cc1nc(-c2ccc(Br)cc2)sc1C(=O)N[C@H](C)[C@](O)(Cn1cncn1)c1ccc(F)cc1F |  | 0.6 µg/mL (≈ 1.09 µM) | 1.8 µg/mL (≈ 3.28 µM) | 100% |  |  | 90%
Cc1c(C(=O)N[C@H](C)[C@](O)(Cn2cncn2)c2ccc(F)cc2F)cnn1-c1ccc(F)cc1F |  | 5.3 µg/mL (≈ 10.9 µM) | 63 µg/mL (≈ 129 µM) |  | 0% | 0% | 
Cc1nc(-c2ccc(C(F)(F)F)cc2)sc1C(=O)N[C@H](C)[C@](O)(Cn1cncn1)c1ccc(F)cc1F |  | 0.9 µg/mL (≈ 1.67 µM) | 2.2 µg/mL (≈ 4.09 µM) | 100% |  |  | 100%
Cc1nc(-c2ccc(OC(F)(F)F)cc2)sc1C(=O)N[C@H](C)[C@](O)(Cn1cncn1)c1ccc(F)cc1F |  | 1.3 µg/mL (≈ 2.35 µM) | 1.6 µg/mL (≈ 2.89 µM) | 100% |  |  | 100%
C[C@@H](NC(=O)c1scc(S(=O)(=O)c2ccc(Cl)cc2)c1N)[C@](O)(Cn1cncn1)c1ccc(F)cc1F |  | 1 µg/mL (≈ 1.76 µM) | 10 µg/mL (≈ 17.6 µM) | 20% |  |  | 0%
C[C@@H](NC(=O)c1sc(-c2ccc(Cl)cc2)cc1N)[C@](O)(Cn1cncn1)c1ccc(F)cc1F |  | 0.6 µg/mL (≈ 1.19 µM) | 22 µg/mL (≈ 43.7 µM) | 0% |  |  | 0%
